Bioassay records: PubChem BioAssay, Johns Hopkins Ion Channel Center
Compounds with a hit are over-represented: about 3.5% of the library has one in this group of screens.
MrgX1 allo act: allosterically activates human MrgX1 receptor signaling; MrgX1-HEK293, Fluo-4 calcium flux, FDSS; stronger effect = higher value; hit rate 0.63% among 310,000; Q96LB2; B-score at 10 µM;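 active = plate-corrected calcium response at least 3 library SD above typical, normal starting fluorescence, not activating the receptor alone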;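 also: compound read alongside a low EC10 to EC30 dose of BAM8-22 agonist; peak minus trough fluorescence over baseline measured at the second addition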
Target sequence (Q96LB2 whole entry, looked up): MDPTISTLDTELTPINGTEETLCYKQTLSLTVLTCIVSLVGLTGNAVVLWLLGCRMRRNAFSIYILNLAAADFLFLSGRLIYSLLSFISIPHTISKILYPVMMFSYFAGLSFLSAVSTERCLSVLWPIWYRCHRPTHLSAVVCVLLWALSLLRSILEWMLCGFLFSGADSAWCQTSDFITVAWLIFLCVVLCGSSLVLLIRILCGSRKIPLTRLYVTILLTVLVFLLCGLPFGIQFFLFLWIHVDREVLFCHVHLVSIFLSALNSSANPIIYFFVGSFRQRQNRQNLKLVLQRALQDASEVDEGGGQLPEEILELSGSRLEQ
RGS4 act: RGS4 potentiation or activation | B-score at 10 µM | HEK293 M3R/inducible RGS4, carbachol calcium flux Fluo4; stronger effect = lower value | AID 463111 | hit rate 0.92% among 310,000;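 active = B-score of the integrated calcium signal more than 4 SD below the library mean, with starting fluorescence not abnormally high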;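 also: negative B-score means reduced calcium response which marks RGS4 activation or potentiation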
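System: HEK293 FlpIn-TREx cells, stable M3R, doxycycline-inducible RGS4. Timing: overnight RGS4 induction, 30 min dye load 37 °C, 20 min compound RT. Also added: carbachol, ECmax concentration. Measured by: Fluo4 fluorescence kinetic imaging of calcium. Evaluation: integrated calcium ratio converted to B score.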
MrgX1 agonist: agonists of human MrgX1 receptor | Q96LB2 | MrgX1-HEK293 cells, Fluo-4 calcium fluorescence, agonist mode; stronger effect = higher value | B-score at 10 µM | hit rate 0.44% among 310,000;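 active = calcium response B-score plate-corrected fluorescence ratio at least 3 library SD, with starting fluorescence B-score inside 5 SD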
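Assay system: stable human MrgX1 HEK293 cell line. Quantity: 15,000 cells per well. Schedule: cells plated overnight, dye loaded 0.5 h 37 °C, 0.5 h room temperature. Detection: Fluo-4 NW calcium-flux fluorescence, kinetic read. Read-out basis: peak-minus-minimum fluorescence over baseline, converted to B scores. Control set: positive and negative control wells on each plate.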
RGS4 block: inhibitors of human RGS4. P49798. HEK293 M3R/RGS4 inducible, Fluo-4 calcium flux; stronger effect = higher value; triggered by carbachol at its EC20. B-score at 10 µM. hit rate 0.45% among 310,000;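 active = B-score, a plate-corrected calcium signal, over three deviations above library mean, with baseline fluorescence within five deviations of library mean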;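 also: RGS4 expression induced by doxycycline in cells with stable M3 receptor; B-score is computed from the integrated fluorescence ratio over baseline after carbachol; higher B-score means a larger calcium signal and so more RGS4 inhibition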
Target sequence (P49798 whole entry, looked up): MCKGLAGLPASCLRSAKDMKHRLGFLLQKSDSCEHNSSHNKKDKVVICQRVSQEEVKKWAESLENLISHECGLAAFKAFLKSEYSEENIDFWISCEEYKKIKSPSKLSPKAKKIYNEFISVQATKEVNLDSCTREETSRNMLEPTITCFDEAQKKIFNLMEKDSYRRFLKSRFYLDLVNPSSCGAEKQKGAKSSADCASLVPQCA
MrgX1 antagonist: human MrgX1 receptor antagonism, primary screen | MRGX1-HEK293 calcium flux, Fluo-4, BAM8-22 antagonism; stronger effect = lower value | B-score at 10 µM | hit rate 1.3% among 310,000;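 active = calcium-response B-score plate-corrected more than 3 library SD below zero, starting fluorescence within 5 deviations, no agonist response on first addition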;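 also: peak minus trough fluorescence over baseline after final BAM8-22 challenge near maximal dose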
MrgX1 ag confirm: confirmation of human MrgX1 receptor agonists; shares compounds with MrgX1 agonist; MrgX1-HEK293, Fluo-4 calcium fluorescence, FDSS; activation, % at 10 µM; hit rate 78% among 600;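 active = calcium signal rise, corrected for plate position, at least 3 library SD high, with starting brightness within 5 such deviations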
HEK293 Ca flux: counter-screen for MrgX1 antagonists: effect in parental HEK293 cells. Fluo-4 calcium fluorescence, FDSS. shares compounds with MrgX1 antagonist. hit rate 2% among 4,000. fluorescence ratio F(max-min)/F0 at 10 µM;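 active = duplicate-averaged calcium fluorescence ratio at least three times the standard deviation of buffer wells, a nonspecific response in parental cells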
HEK293 Ca counter: counter-screen for MrgX1 allosteric activators: effect in parental HEK293 cells. hit rate 0.4% among 4,000. shares compounds with MrgX1 antagonist. parental HEK293 calcium flux, Fluo-4 fluorescence ratio; stronger effect = higher value. AID 624114. fluorescence ratio F(max-min)/F0 at 10 µM;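 active = calcium fluorescence ratio, averaged over duplicates, at least 3 SD of the buffer-well ratio, meaning a nonspecific response in receptor-free cells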;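 also: untransfected parental HEK293 lacking MrgX1 used as counterscreen for MrgX1 allosteric activators; fluorescence change taken during the second addition on a kinetic imager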
HEK293 Ca cntr2: MrgX1 activator counter-screen hit in parental HEK293 cells; shares compounds with MrgX1 antagonist; Fluo-4 calcium fluorescence (FDSS); stronger effect = higher value; fluorescence ratio F(max-min)/F0 at 10 µM; hit rate 8.7% among 4,000;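 active = calcium fluorescence ratio at least three times the spread of buffer wells, meaning a non-specific response in parental cells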
The depositor's hits bear a star; i = inactive; x = not tested or not shown.

SMILES | MrgX1 allo act | RGS4 act | MrgX1 agonist | RGS4 block | MrgX1 antagonist | MrgX1 ag confirm | HEK293 Ca flux | HEK293 Ca counter | HEK293 Ca cntr2
COc1ccc(-n2c(O)c(/C=N/NS(=O)(=O)c3cc(C)ccc3C)c3ccccc3c2=O)cc1OC | i | -7.7* | 130* | i | i | 322%* | 0.32* | i | 132*
O=C(NC(=S)NNC(=O)c1cccs1)c1ccc(Br)o1 | i | i | 100* | i | i | 710%* | i | i | 137*
Cc1cc(C)nc(/N=C(\N)Nc2ccc(-c3ccccc3)cc2)n1 | i | -7.1* | 74* | i | i | 300%* | i | i | i
COc1ccc(-n2c(C)cc(/C=C3/SC(=S)N(C)C3=O)c2C)cc1 | i | i | i | i | i | x | x | x | x
O=C(c1ccc2ccccc2n1)N1CCN(c2ccccc2O)CC1 | i | i | i | i | i | x | x | x | x
COc1cccc(CNC(=O)CCC2CCCN(c3cc(C)nc(N)n3)C2)c1 (stereo not drawn) | i | i | 30* | i | i | i | i | i | i
Cc1cccc(C(=O)NNC(=S)NC(=O)c2cccs2)c1 | i | -7.1* | 137* | i | i | 647%* | i | i | 122*
COc1ccc(CNC(C)C(=O)Nc2ccc3ccccc3c2)cc1OC (stereo not drawn) | i | i | i | i | i | x | x | x | x
CN(C)c1ccc(/C=C(/C(=O)c2ccc(Cl)cc2Cl)n2cncn2)cc1 | i | i | 77* | i | i | i | 0.33* | i | i
N#CCn1c(CCl)nc2ccccc2c1=O | i | i | 42* | i | i | 198%* | i | i | i
O=C(Nc1ccc(C(F)(F)F)cc1)c1cc(S(=O)(=O)NCC2COc3ccccc3O2)ccc1F (stereo not drawn) | i | i | i | i | i | x | x | x | x
Cc1cnc(CNC(=O)C2CCC(=O)N(CCc3ccc(Cl)cc3)C2)cn1 (stereo not drawn) | x | i | x | i | x | x | x | x | x
Cc1cc(C)c2nc(NNC(=O)c3ccc(S(=O)(=O)N4CCCC(C)C4)cc3)sc2c1 (stereo not drawn) | i | i | i | i | i | x | x | x | x
Cc1cc(/C=C2\SC(=S)NC2=O)c(C)n1-c1ccccc1 | i | i | i | i | i | x | x | x | x
COc1ccc(C(=O)NNC(=S)NC(=O)c2cccs2)cc1 | i | i | 122* | i | i | 339%* | i | i | 94*
COCCCn1c(N)c(-c2nc3ccccc3n2C)c2nc3ccccc3nc21 | i | i | 60* | i | i | 249%* | i | i | 87*
Cc1cc(NCc2ccccc2)nc2ccccc12 | i | i | 83* | i | i | 293%* | i | i | i
Cc1ccccc1C(=O)NNC(=S)NC(=O)c1cccs1 | i | i | 79* | i | i | 651%* | i | i | 130*
N=C(N)SCc1ccc(Cl)cc1Cl | i | i | 39* | i | i | 219%* | i | i | i
COc1ccccc1OCCOc1ccc(/C=C2\C(=N)N3N=C(S(C)(=O)=O)SC3=NC2=O)cc1 | i | i | i | i | i | x | x | x | x
CC(=O)Nc1ccc2nc(NC(=O)C(Cl)(Cl)Cl)sc2c1 | i | i | 29* | i | i | 162%* | i | i | i
COc1cccc(CCc2nnc(CCC(=O)NC(C)Cc3cccs3)o2)c1 (stereo not drawn) | i | i | i | i | i | x | x | x | x
CC1(C)CSC(=NCc2ccccc2)N1C(=O)c1cccc([N+](=O)[O-])c1 | i | i | 84* | i | i | 505%* | i | i | 103*
COc1ccc2c(c1)nc(N)n2Cc1ccccc1 | i | i | 49* | i | i | 233%* | i | i | i
O=C(/C=C/c1ccccc1[N+](=O)[O-])Oc1ccccc1 | i | i | i | i | i | x | x | x | x
SMILES | MrgX1 allo act | RGS4 act | MrgX1 agonist | RGS4 block | MrgX1 antagonist | MrgX1 ag confirm | HEK293 Ca flux | HEK293 Ca counter | HEK293 Ca cntr2
Cc1cccc(N2CCN(C(=O)CCCn3c(=O)c4cccn4c4cccnc43)CC2)c1C | i | i | i | i | i | x | x | x | x
Nc1nc2ccccc2cc1-c1cccs1 | i | i | 45* | i | i | 196%* | i | i | i
O=C(CSc1ncnc2ccccc12)c1cccs1 | i | i | 29* | i | i | i | i | i | i
COc1ccc(C(=O)NNC(=S)NC(=O)c2ccc(OC)cc2)cc1 | i | i | 81* | i | i | 411%* | i | i | 97*
Cc1ccc(Cn2c(N)nc3ccccc32)cc1 | i | i | 30* | i | i | 78%* | i | i | i
CCn1c(C)c(C(=O)c2ccccc2)c(C#N)c1C(=O)O | i | i | i | i | i | x | x | x | x
CS(=O)(=O)N1N=C(c2ccccc2)CC1c1ccc2c(c1)OCO2 (stereo not drawn) | i | i | i | i | i | x | x | x | x
Cc1cc(/C=C2\NC(=S)N(C)C2=O)ccc1N1CCCC1 | i | i | 91* | i | i | i | 0.3* | i | 203*
CCCCC(=O)NNC(=S)NC(=O)c1ccc(C)cc1 | i | i | 150* | i | i | 712%* | i | i | 159*
Cc1sc2ncnc(N(C)C3CCCCC3)c2c1C | i | i | 38* | i | i | i | i | i | i
CC(C)OC(=O)CSc1nnc(-c2ccncc2)n1N | i | i | 41* | i | i | i | i | i | i
CCc1nc(N)nc(N)c1-c1ccc(Cl)cc1 | i | i | 28* | i | i | i | i | i | i
N=c1c(S(=O)(=O)c2ccc(Cl)cc2)cc2c(=O)n3ccccc3nc2n1Cc1ccco1 | i | i | i | i | i | x | x | x | x
Nc1nnc(CC(=O)N/N=C/c2ccc(-c3ccc(Cl)cc3Cl)o2)s1 | i | i | i | i | i | x | x | x | x
COc1ccc(CNC(=O)C(=O)NCC2OCCN2S(=O)(=O)c2ccc(OC)cc2)cc1 (stereo not drawn) | i | i | i | i | i | x | x | x | x
